Columns and labels:
[1] = Antiproliferative activity against human BT549 cells incubated for 48 hrs by sulforhodamine B assay; format: functional; settings: BT-549, 48 h
Summary of the method: (§1)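 Run externally by the US National Cancer Institute as part of its 60 human cancer cell line cytotoxicity screen (NCI-60).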

SR = test: Antiproliferative activity against human SR cells incubated for 48 hrs by sulforhodamine B assay; format: functional; summary of the method: as §1
HT-29 = test: Antiproliferative activity against human HT-29 cells incubated for 48 hrs by sulforhodamine B assay; format: functional; settings: HT-29, 48 h; summary of the method: as §1
[2] = Antiproliferative activity against human IGROV1 cells incubated for 48 hrs by sulforhodamine B assay; format: functional; settings: IGROV-1, 48 h
[3] = Antiproliferative activity against human NCI60 incubated for 48 hrs by sulforhodamine B assay; format: functional; settings: NCI60, 48 h; summary of the method: as §1
NCI-H460 = test: Antiproliferative activity against human NCI-H460 cells incubated for 48 hrs by sulforhodamine B assay; format: functional; settings: NCI-H460, 48 h; summary of the method: as §1
[4] = molecular target: Phosphatidylinositol 4,5-bisphosphate 3-kinase catalytic subunit beta isoform (Homo sapiens, UniProt P42338); test: Inhibition of PI3K-beta (unknown origin) at 10 nM after 40 mins by ADP-Glo luminescent kinase assay
Sequence of Phosphatidylinositol 4,5-bisphosphate 3-kinase catalytic subunit beta isoform (P42338 whole entry, looked up, canonical isoform): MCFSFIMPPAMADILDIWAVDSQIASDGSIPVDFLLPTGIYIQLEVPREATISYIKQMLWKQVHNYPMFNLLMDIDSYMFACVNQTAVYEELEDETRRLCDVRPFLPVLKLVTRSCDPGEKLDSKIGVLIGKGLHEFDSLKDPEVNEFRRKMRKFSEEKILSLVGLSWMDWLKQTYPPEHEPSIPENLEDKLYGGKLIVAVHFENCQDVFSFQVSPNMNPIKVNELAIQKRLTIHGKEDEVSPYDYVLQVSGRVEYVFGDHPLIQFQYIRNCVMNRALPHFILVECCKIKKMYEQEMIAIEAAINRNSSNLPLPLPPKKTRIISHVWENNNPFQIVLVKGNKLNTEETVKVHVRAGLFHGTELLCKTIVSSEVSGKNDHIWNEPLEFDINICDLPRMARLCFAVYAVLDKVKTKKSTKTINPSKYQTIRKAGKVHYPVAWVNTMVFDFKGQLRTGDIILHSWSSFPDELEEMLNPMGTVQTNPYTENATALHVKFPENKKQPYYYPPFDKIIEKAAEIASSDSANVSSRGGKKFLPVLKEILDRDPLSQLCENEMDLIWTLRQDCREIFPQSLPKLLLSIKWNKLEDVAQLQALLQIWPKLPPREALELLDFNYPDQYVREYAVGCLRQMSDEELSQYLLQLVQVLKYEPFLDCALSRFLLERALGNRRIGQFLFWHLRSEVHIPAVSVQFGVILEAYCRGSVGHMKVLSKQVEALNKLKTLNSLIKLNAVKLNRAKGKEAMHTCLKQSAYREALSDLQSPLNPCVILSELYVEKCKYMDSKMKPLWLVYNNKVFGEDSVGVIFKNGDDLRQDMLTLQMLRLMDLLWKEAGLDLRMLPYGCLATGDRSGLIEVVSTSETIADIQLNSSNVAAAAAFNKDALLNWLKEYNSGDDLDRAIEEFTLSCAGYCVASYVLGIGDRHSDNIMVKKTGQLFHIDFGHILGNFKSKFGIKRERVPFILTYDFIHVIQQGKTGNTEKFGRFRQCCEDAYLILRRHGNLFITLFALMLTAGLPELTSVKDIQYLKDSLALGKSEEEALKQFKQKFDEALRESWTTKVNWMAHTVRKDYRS
Summary of the method: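 Final enzyme was PI3Kβ 4.8 nM and PI3Kγ 7.6 nM. ADP-Glo reagent stopped the reaction (40 min), then detection reagent was added (60 min) and luminescence read. Percent inhibition was derived from RLU.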

[5] = Antiproliferative activity against human UO31 cells incubated for 48 hrs by sulforhodamine B assay; format: functional; settings: UO-31, 48 h
SK-MEL-5 = test: Antiproliferative activity against human SK-MEL-5 cells incubated for 48 hrs by sulforhodamine B assay; format: functional; settings: SK-MEL-5, 48 h; summary of the method: as §1
[6] = Antitumor activity against human Bel7404 cells xenografted in BALB/c nude mouse assessed as reduction in tumor volume at 30 mg/kg, po qd for 14 consecutive days relative to control; format: functional, BEL-7404; set-up: scale not given: the % may be the effect or the level left
Summary of the method: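 Male BALB/c nude mice carried implanted BEL-7404 tumours and were randomized once tumours reached 100–300 mm³ (about 12 days); there were 6 per treated group and 8 controls. Drug in 5% polysorbate 80/water was given orally once daily for 14 days from day 13. Tumour volume (1/2·a·b·b) and body weight were tracked, with sacrifice on day 29. The read-out was relative tumour volume versus vehicle, reported as mean SE.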

NCI-H226 = test: Antiproliferative activity against human NCI-H226 cells incubated for 48 hrs by sulforhodamine B assay; format: functional; settings: NCI-H226, 48 h; summary of the method: as §1
[7] = Antiproliferative activity against human HL-60(TB) cells incubated for 48 hrs by sulforhodamine B assay; format: functional; settings: HL-60, 48 h
SK-MEL-28 = test: Antiproliferative activity against human SK-MEL-28 cells incubated for 48 hrs by sulforhodamine B assay; format: functional; settings: SK-MEL-28, 48 h; summary of the method: as §1
[8] = Antiproliferative activity against human HOP92 cells incubated for 48 hrs by sulforhodamine B assay; format: functional; settings: HOP-92, 48 h
[9] = Antiproliferative activity against human SW620 cells incubated for 48 hrs by sulforhodamine B assay; format: functional; settings: SW-620, 48 h; summary of the method: as §1
[10] = Cytotoxicity against human Bel7404 cells after 72 hrs by MTT assay; format: functional, cell-based; settings: BEL-7404, 72 h
Summary of the method: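 Log-phase cells at 40,000–50,000 cells/mL in DMEM with 10% FBS and antibiotics were seeded and cultured overnight at 37 °C, 5% CO₂. Compounds were diluted in DMSO/PBS from 10^-4 to 10^-9 M and applied for 72 h. MTT (5 mg/mL stock) was then added for 4 h and absorbance read at 570 nm. IC50 came from nonlinear regression on triplicate wells, averaged.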

MCF7 = test: Antiproliferative activity against human MCF7 cells incubated for 48 hrs by sulforhodamine B assay; format: functional; settings: MCF7, 48 h; summary of the method: as §1
Mus musculus = test: Toxicity in BALB/C nude mouse xenografted with human Bel7404 cells assessed as mortality at 30 mg/kg, po qd for 14 consecutive days; format: organism-based; settings: in vivo
Summary of the method: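 Male BALB/C nude mice were implanted with BEL-7404 cells. When tumors reached 100–300 mm³ (after 12 days), mice were randomized to 6 per treatment group and 8 controls. The drug, suspended in 5% polysorbate 80 in water, was given orally once daily for 14 days from day 13. Body weight and mortality were tracked during dosing, and mice were sacrificed on day 29.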

NCI-H322M = test: Antiproliferative activity against human NCI-H322M cells incubated for 48 hrs by sulforhodamine B assay; format: functional; summary of the method: as §1
[11] = Antiproliferative activity against human RXF393 cells incubated for 48 hrs by sulforhodamine B assay; format: functional; settings: RXF 393, 48 h; summary of the method: as §1
[12] = Antiproliferative activity against human TK10 cells incubated for 48 hrs by sulforhodamine B assay; format: functional; settings: TK-10, 48 h
CCRF-CEM = test: Antiproliferative activity against human CCRF-CEM cells incubated for 48 hrs by sulforhodamine B assay; format: functional; summary of the method: as §1
[13] = Antiproliferative activity against human Hs 578T cells incubated for 48 hrs by sulforhodamine B assay; format: functional
[14] = Half life in rat liver microsomes; format: ADME
[15] = Antiproliferative activity against human LOXIMVI cells incubated for 48 hrs by sulforhodamine B assay; format: functional; settings: LOX IMVI; summary of the method: as §1
K562 = test: Antiproliferative activity against human K562 cells incubated for 48 hrs by sulforhodamine B assay; format: functional; settings: K562, 48 h; summary of the method: as §1
ACHN = test: Antiproliferative activity against human ACHN cells incubated for 48 hrs by sulforhodamine B assay; format: functional; summary of the method: as §1
[16] = Antiproliferative activity against human UACC257 cells incubated for 48 hrs by sulforhodamine B assay; format: functional; settings: UACC-257, 48 h
MDA-MB-468 = test: Antiproliferative activity against human MDA-MB-468 cells incubated for 48 hrs by sulforhodamine B assay; format: functional; settings: MDA-MB-468, 48 h; summary of the method: as §1
[17] = read-out: pLC50 (the source's name) (converted)

SMILES: COc1ncc(-c2ccc3nccc(C#CCN4CCN(S(C)(=O)=O)CC4)c3c2)cc1NS(=O)(=O)c1ccc(F)cc1F
- GI50 [1]: 41.7 nM
- CC50 [1, 17]: 4570 nM
- TGI ([1]; read-out: pTGI (converted)): 813 nM
- GI50 (SR): 251 nM
- CC50 (SR; [17]): > 100000 nM
- TGI (SR; read-out: pTGI (converted)): 15500 nM
- GI50 (HT-29): 20.4 nM
- CC50 (HT-29; [17]): 35500 nM
- TGI (HT-29; read-out: pTGI (converted)): 1510 nM
- GI50 [2]: < 10 nM
- CC50 [2, 17]: > 100000 nM
- GI50 [3]: 65 nM
- GI50 (NCI-H460): 51.3 nM
- CC50 (NCI-H460; [17]): 30900 nM
- TGI (NCI-H460; read-out: pTGI (converted)): 2140 nM
- inhibition [4]: 69%
- GI50 [5]: 31.6 nM
- CC50 [5, 17]: 39800 nM
- TGI ([5]; read-out: pTGI (converted)): 11700 nM
- GI50 (SK-MEL-5): 195 nM
- CC50 (SK-MEL-5; [17]): 2950 nM
- TGI (SK-MEL-5; read-out: pTGI (converted)): 550 nM
- Activity [6]: 52%
- GI50 (NCI-H226): 245 nM
- CC50 (NCI-H226; [17]): 7240 nM
- TGI (NCI-H226; read-out: pTGI (converted)): 1820 nM
- GI50 [7]: 19.5 nM
- CC50 [7, 17]: > 100000 nM
- TGI ([7]; read-out: pTGI (converted)): 1450 nM
- GI50 (SK-MEL-28): 34.7 nM
- CC50 (SK-MEL-28; [17]): 5250 nM
- TGI (SK-MEL-28; read-out: pTGI (converted)): 1050 nM
- GI50 [8]: 13.8 nM
- CC50 [8, 17]: 58900 nM
- GI50 [9]: 229 nM
- CC50 [9, 17]: 6920 nM
- TGI ([9]; read-out: pTGI (converted)): 1950 nM
- IC50 [10]: 20 nM
- GI50 (MCF7): < 10 nM
- CC50 (MCF7; [17]): 49000 nM
- TGI (MCF7; read-out: pTGI (converted)): 1780 nM
- Activity (Mus musculus): Non-toxic
- GI50 (NCI-H322M): 110 nM
- CC50 (NCI-H322M; [17]): 36300 nM
- TGI (NCI-H322M; read-out: pTGI (converted)): 6920 nM
- GI50 [11]: 51.3 nM
- CC50 [11, 17]: 11700 nM
- TGI ([11]; read-out: pTGI (converted)): 427 nM
- GI50 [12]: 11.8 nM
- CC50 [12, 17]: 38900 nM
- GI50 (CCRF-CEM): 148 nM
- CC50 (CCRF-CEM; [17]): > 100000 nM
- TGI (CCRF-CEM; read-out: pTGI (converted)): 2570 nM
- GI50 [13]: 18.6 nM
- CC50 [13, 17]: > 100000 nM
- half-life [14]: 29 min
- GI50 [15]: 81.3 nM
- CC50 [15, 17]: 5620 nM
- TGI ([15]; read-out: pTGI (converted)): 1350 nM
- GI50 (K562): 646 nM
- CC50 (K562; [17]): > 100000 nM
- TGI (K562; read-out: pTGI (converted)): 17000 nM
- GI50 (ACHN): 45.7 nM
- CC50 (ACHN; [17]): 34700 nM
- TGI (ACHN; read-out: pTGI (converted)): 6920 nM
- GI50 [16]: 38.9 nM
- CC50 [16, 17]: 15500 nM
- TGI ([16]; read-out: pTGI (converted)): 603 nM
- GI50 (MDA-MB-468): 17 nM
- CC50 (MDA-MB-468; [17]): 1380 nM
- TGI (MDA-MB-468; read-out: pTGI (converted)): 85.1 nM
